Values belong to the compound of their own block, whether it stands above or below them.
Columns and labels:
Rattus norvegicus [1] = experiment: Antiarrhythmic activity in Wistar rat assessed as effect on heart beat at 5 mg/kg, iv after 1 min; type: functional
How it was run: (§1)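 Male Wistar rats (180–250 g), anaesthetised with thiopental 60 mg/kg ip. Compound given iv in water at 10 mg/kg, or at a lower starting dose of 5 or 2.5 mg/kg. Standard lead II ECG recorded at 50 mm/s just before dosing and at 1, 5 and 15 min after. Heart rate and P–Q, Q–T and QRS intervals were read. n=6 per group, mean ± SEM, one-way ANOVA.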

Rattus norvegicus [2] = experiment: Antiarrhythmic activity in Wistar rat assessed as effect on heart beat at 5 mg/kg, iv after 5 mins; type: functional; how it was run: as §1
Rattus norvegicus [3] = experiment: Antiarrhythmic activity in Wistar rat assessed as effect on heart beat at 5 mg/kg, iv after 15 mins; type: functional; how it was run: as §1
Rattus norvegicus [4] = experiment: Cardiotoxicity in Wistar rat assessed as effect on P-Q interval at 5 mg/kg, iv after 1 min; type: toxicity, organism-based; parameters: dose 5 mg/kg, route intravenous; details: in vivo; how it was run: as §1
Rattus norvegicus [5] = experiment: Cardiotoxicity in Wistar rat assessed as effect on P-Q interval at 5 mg/kg, iv after 5 mins; type: toxicity, organism-based; parameters: dose 5 mg/kg, route intravenous; details: in vivo; how it was run: as §1
Rattus norvegicus [6] = experiment: Cardiotoxicity in Wistar rat assessed as effect on P-Q interval at 5 mg/kg, iv after 15 mins; type: toxicity, organism-based; parameters: dose 5 mg/kg, route intravenous; details: in vivo, 0.25 h; how it was run: as §1
Rattus norvegicus [7] = experiment: Cardiotoxicity in Wistar rat assessed as effect on Q-T interval at 5 mg/kg, iv after 1 min; type: toxicity, organism-based; parameters: dose 5 mg/kg, route intravenous; details: in vivo; how it was run: as §1
Rattus norvegicus [8] = experiment: Cardiotoxicity in Wistar rat assessed as effect on Q-T interval at 5 mg/kg, iv after 5 mins; type: toxicity, organism-based; parameters: dose 5 mg/kg, route intravenous; details: in vivo; how it was run: as §1
Rattus norvegicus [9] = experiment: Cardiotoxicity in Wistar rat assessed as effect on Q-T interval at 5 mg/kg, iv after 15 mins; type: toxicity, organism-based; parameters: dose 5 mg/kg, route intravenous; details: in vivo, 0.25 h; how it was run: as §1
Rattus norvegicus [10] = experiment: Cardiotoxicity in Wistar rat assessed as effect on QRS interval at 5 mg/kg, iv after 1 min; type: toxicity, organism-based; parameters: dose 5 mg/kg, route intravenous; details: in vivo; how it was run: as §1
Rattus norvegicus [11] = experiment: Cardiotoxicity in Wistar rat assessed as effect on QRS interval at 5 mg/kg, iv after 5 mins; type: toxicity, organism-based; parameters: dose 5 mg/kg, route intravenous; details: in vivo; how it was run: as §1
Rattus norvegicus [12] = experiment: Cardiotoxicity in Wistar rat assessed as effect on QRS interval at 5 mg/kg, iv after 15 mins; type: toxicity, organism-based; parameters: dose 5 mg/kg, route intravenous; details: in vivo, 0.25 h; how it was run: as §1
Rattus norvegicus [13] = experiment: Hypotensive activity in normotensive Wistar rat assessed as decrease in systolic blood pressure at 2.5 to 10 mg/kg, iv at 1 min; type: organism-based, Artery; parameters: dose 2.5-10 mg/kg, route intravenous; details: in vivo
How it was run: (§2)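 Right carotid artery cannulated with heparin-saline-filled tubing for blood pressure recording. After 5 min stabilisation, compound injected iv into the caudal vein (2.5–10 mg/kg, 1 ml/kg). Systolic and diastolic pressure followed for 60 min. n=6 per group, mean ± SEM, one-way ANOVA.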

Rattus norvegicus [14] = experiment: Hypotensive activity in normotensive Wistar rat assessed as decrease in diastolic blood pressure at 2.5 to 10 mg/kg, iv at 1 min; type: organism-based, Artery; parameters: dose 2.5-10 mg/kg, route intravenous; details: in vivo; how it was run: as §2
Rattus norvegicus [15] = experiment: Hypotensive activity in normotensive Wistar rat assessed as decrease in systolic blood pressure at 2.5 to 10 mg/kg, iv after 1 min measured up to 60 mins; type: organism-based, Artery; parameters: dose 2.5-10 mg/kg, route intravenous; details: in vivo; how it was run: as §2
Rattus norvegicus [16] = experiment: Hypotensive activity in normotensive Wistar rat assessed as decrease in diastolic blood pressure at 2.5 to 10 mg/kg, iv after 1 min measured up to 60 mins; type: organism-based, Artery; parameters: dose 2.5-10 mg/kg, route intravenous; details: in vivo; how it was run: as §2
[17] = molecular target: T1, Adrenergic receptor alpha-1 (Rattus norvegicus, UniProt P15823+P23944+P43140); experiment: Displacement of [3H]prazosin from alpha1 adrenoceptor in rat cerebral cortex after 30 mins by microbeta scintillation counting; type: tissue-based
T1 sequence (P15823 whole entry): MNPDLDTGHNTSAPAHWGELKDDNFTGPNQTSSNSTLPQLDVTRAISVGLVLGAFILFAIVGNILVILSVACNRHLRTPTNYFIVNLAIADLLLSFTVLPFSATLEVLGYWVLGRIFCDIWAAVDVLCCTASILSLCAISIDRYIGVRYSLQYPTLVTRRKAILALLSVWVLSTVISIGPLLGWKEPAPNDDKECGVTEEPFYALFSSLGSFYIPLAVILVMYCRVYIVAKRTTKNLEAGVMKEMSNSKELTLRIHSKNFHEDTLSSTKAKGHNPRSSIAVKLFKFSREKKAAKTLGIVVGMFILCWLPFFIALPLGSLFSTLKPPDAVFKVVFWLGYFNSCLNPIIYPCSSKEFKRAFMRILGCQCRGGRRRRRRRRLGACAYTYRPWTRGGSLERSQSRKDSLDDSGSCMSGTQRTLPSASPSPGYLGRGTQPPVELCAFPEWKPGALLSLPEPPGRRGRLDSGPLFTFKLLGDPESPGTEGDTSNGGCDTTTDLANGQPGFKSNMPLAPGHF
T1 sequence (P23944 whole entry): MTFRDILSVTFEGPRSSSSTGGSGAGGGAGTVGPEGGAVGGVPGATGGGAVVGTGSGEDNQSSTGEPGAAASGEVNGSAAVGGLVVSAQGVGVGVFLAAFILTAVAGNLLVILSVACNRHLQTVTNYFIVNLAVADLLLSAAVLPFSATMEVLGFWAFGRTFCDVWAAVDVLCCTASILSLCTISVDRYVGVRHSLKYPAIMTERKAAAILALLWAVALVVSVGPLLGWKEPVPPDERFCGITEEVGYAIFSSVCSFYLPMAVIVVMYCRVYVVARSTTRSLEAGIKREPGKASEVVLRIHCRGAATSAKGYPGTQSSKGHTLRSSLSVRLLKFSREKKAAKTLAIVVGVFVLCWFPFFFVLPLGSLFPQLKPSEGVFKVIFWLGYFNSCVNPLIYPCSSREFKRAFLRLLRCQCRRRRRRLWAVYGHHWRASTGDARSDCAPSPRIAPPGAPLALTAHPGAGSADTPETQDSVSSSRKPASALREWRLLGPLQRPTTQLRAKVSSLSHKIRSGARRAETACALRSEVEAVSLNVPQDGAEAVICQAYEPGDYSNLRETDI
T1 sequence (P43140 whole entry): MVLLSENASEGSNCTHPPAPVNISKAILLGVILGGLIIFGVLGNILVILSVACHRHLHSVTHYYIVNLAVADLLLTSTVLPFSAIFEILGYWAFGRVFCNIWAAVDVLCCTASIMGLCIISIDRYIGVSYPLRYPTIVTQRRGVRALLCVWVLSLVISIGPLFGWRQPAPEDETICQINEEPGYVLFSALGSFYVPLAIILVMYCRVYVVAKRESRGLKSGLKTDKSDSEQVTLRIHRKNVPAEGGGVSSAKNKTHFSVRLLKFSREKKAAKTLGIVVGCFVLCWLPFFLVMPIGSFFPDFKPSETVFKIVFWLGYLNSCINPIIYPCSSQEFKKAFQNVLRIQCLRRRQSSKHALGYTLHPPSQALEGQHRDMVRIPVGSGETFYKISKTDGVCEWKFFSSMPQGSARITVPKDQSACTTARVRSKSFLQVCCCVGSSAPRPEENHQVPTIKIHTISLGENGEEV
How it was run: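 Rat cerebral cortex homogenised in ice-cold 50 mM Tris-HCl (pH 7.6 at 25 °C), washed twice at 20000×g and resuspended at 10 mg wet weight/ml. Incubated with [3H]prazosin (19.5 Ci/mmol) and test compound for 30 min at 25 °C. Nonspecific binding defined with 10 µM phentolamine. GF/B filtration, scintillation counting, three-parameter logistic competition fit.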

SMILES: COC(=O)CN1C(=O)N(CC(O)CN2CCN(c3ccccc3)CC2)C(c2ccccc2)(c2ccccc2)C1=O.Cl (racemic)
Activity (Rattus norvegicus [1]): 246 min⁻¹
Activity (Rattus norvegicus [2]): 261 min⁻¹
Activity (Rattus norvegicus [3]): 272 min⁻¹
Activity (Rattus norvegicus [4]): 72 ms
Activity (Rattus norvegicus [5]): 65.2 ms
Activity (Rattus norvegicus [6]): 64 ms
Activity (Rattus norvegicus [7]): 97 ms
Activity (Rattus norvegicus [8]): 81 ms
Activity (Rattus norvegicus [9]): 74 ms
Activity (Rattus norvegicus [10]): 33 ms
Activity (Rattus norvegicus [11]): 26 ms
Activity (Rattus norvegicus [12]): 22 ms
Activity (Rattus norvegicus [13]): Toxic
Activity (Rattus norvegicus [14]): Toxic
Activity (Rattus norvegicus [15]): Non-toxic
Activity (Rattus norvegicus [16]): Non-toxic

Ki [17]: 354.7 nM
pKi [17]: 6.45
SMILES: COC(=O)CN1C(=O)N(CC(O)CN2CCN(c3ccccc3Cl)CC2)C(c2ccccc2)(c2ccccc2)C1=O.Cl (racemic)
Activity (Rattus norvegicus [1]): 290 min⁻¹
Activity (Rattus norvegicus [2]): 256 min⁻¹
Activity (Rattus norvegicus [3]): 268 min⁻¹
Activity (Rattus norvegicus [4]): 62 ms
Activity (Rattus norvegicus [5]): 63 ms
Activity (Rattus norvegicus [6]): 59 ms
Activity (Rattus norvegicus [7]): 76 ms
Activity (Rattus norvegicus [8]): 76 ms
Activity (Rattus norvegicus [9]): 69 ms
Activity (Rattus norvegicus [10]): 16 ms
Activity (Rattus norvegicus [11]): 15 ms
Activity (Rattus norvegicus [12]): 17 ms
Activity (Rattus norvegicus [13]): Toxic
Activity (Rattus norvegicus [14]): Toxic
Activity (Rattus norvegicus [15]): Non-toxic
Activity (Rattus norvegicus [16]): Non-toxic

— ChEMBL document CHEMBL2040780, “Antiarrhythmic properties of phenylpiperazine derivatives of phenytoin with α₁-adrenoceptor affinities” (Bioorg Med Chem, 2012)
